Laboratory results published in ChEMBL document CHEMBL2203239, “Discovery of novel 2-(3-(2-chlorophenyl)pyrazin-2-ylthio)-N-arylacetamides as potent HIV-1 inhibitors using a structure-based bioisosterism approach” (Bioorg Med Chem, 2012).

How the values were obtained:
[1] = Selectivity index, ratio of CC50 for HIV1 3B infected in human MT4 cells to EC50 for HIV1 3B; type: toxicity, cell-based; conditions: MT4 cells infected with HIV1 3B, read-out: Ratio CC50/EC50
Procedure, shortened: (§1)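 Selectivity index calculated as CC50/EC50. Both values come from the parallel 5-day MTT assays in MT-4 cells, with mock-infected and HIV-infected wells on the same plate.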

[2] = Selectivity index, ratio of CC50 for HIV2 ROD infected in human MT4 cells to EC50 for HIV1 3B; type: toxicity, cell-based; conditions: MT4 cells infected with HIV2 ROD, read-out: Ratio CC50/EC50; procedure, shortened: as §1
[3] = test system: Human immunodeficiency virus 2; experiment: Antiviral activity against HIV2 ROD infected in human MT4 cells assessed as inhibition of virus-induced cytopathic effect by MTT assay; type: functional, organism-based; conditions: Human immunodeficiency virus 2, ISOLATE ROD
Procedure, shortened: (§2)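 MT-4 cells, spun 5 min at 1000 rpm and resuspended at 6×10^5 cells/mL, infected with HIV-1(IIIB) or HIV-2(ROD) at 100–300 CCID50. Compounds added at start as serial fivefold dilutions, triplicate wells. Viability read by MTT at 540 and 690 nm five days post-infection, using the median OD of three wells. EC50 is the concentration giving 50% protection against virus-induced cytopathicity.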

[4] = Cytotoxicity against HIV1 3B infected in human MT4 cells by MTT assay; type: cell-based; conditions: MT4 cells infected with HIV1 3B
Procedure, shortened: (§3)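 Cytotoxicity measured in parallel on mock-infected MT-4 cells (6×10^5 cells/mL) that received culture medium instead of virus. Serial fivefold compound dilutions were run in triplicate. MTT read-out after 5 days at 540 and 690 nm, using the median OD of three wells. CC50 is the concentration that reduces OD540 of the mock-infected control by 50%.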

[5] = test system: Human immunodeficiency virus 1; experiment: Antiviral activity against HIV1 3B infected in human MT4 cells assessed as inhibition of virus-induced cytopathic effect by MTT assay; type: functional, organism-based; conditions: Human immunodeficiency virus 1, 3B; procedure, shortened: as §2
[6] = Cytotoxicity against HIV2 ROD infected in human MT4 cells by MTT assay; type: cell-based; conditions: MT4 cells infected with HIV2 ROD; procedure, shortened: as §3
[7] = molecular target: Human immunodeficiency virus type 1 reverse transcriptase (Human immunodeficiency virus 1, UniProt Q72547); experiment: Inhibition of HIV1 recombinant reverse transcriptase assessed as incorporation of biotin-dUTP into […] by colorimetric analysis
Procedure, shortened: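 Highly purified recombinant HIV-1 RT, with […] as template primer on plate-linked nucleotides. Activity measured colorimetrically as incorporation of biotin-dUTP.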

[8] = test system: Human immunodeficiency virus; experiment: Antiviral activity against HIV harboring reverse transcriptase K103N/Y181C mutant; type: functional, organism-based; conditions: Human immunodeficiency virus 1
Procedure, shortened: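 MT-4 cells (6×10^5 cells/mL) were infected with 100–300 CCID50 of virus, and mock-infected cells were run in parallel. Compounds were tested in serial fivefold dilutions in triplicate wells. After 5 days, viability was read by MTT reduction at 540 and 690 nm using the median OD of three wells. EC50 is the concentration giving 50% protection against virus-induced cytopathicity.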

[9] = test system: Human immunodeficiency virus; experiment: Antiviral activity against wild type HIV; type: functional, organism-based; conditions: Human immunodeficiency virus 1

Row | SMILES | selectivity ratio [1] | selectivity ratio [2] | EC50 [3] | CC50 [4] | EC50 [5] | CC50 [6] | IC50 [7] | EC50 [8] | EC50 [9]
1 | O=C(CSc1nccnc1-c1ccccc1Cl)Nc1ccccc1 | < 1 | < 1 | > 33 µM | 35 µM | > 35 µM | 33 µM | – | – | –
2 | O=C(CSc1nccnc1-c1ccccc1Cl)Nc1ccccc1F | 9 | < 1 | > 91 µM | 48 µM | 5.3 µM | 91 µM | – | – | –
3 | O=C(CSc1nccnc1-c1ccccc1Cl)Nc1ccccc1Cl | 7 | < 1 | > 46 µM | 34 µM | 4.6 µM | 46 µM | – | – | –
4 | O=C(CSc1nccnc1-c1ccccc1Cl)Nc1ccc(Cl)cc1Cl | 6 | < 1 | > 34 µM | 29 µM | 5.2 µM | 34 µM | – | – | –
5 | O=C(CSc1nccnc1-c1ccccc1Cl)Nc1ccccc1Br | 7 | < 1 | > 41 µM | 31 µM | 4.2 µM | 41 µM | – | – | –
6 | Cc1ccc(NC(=O)CSc2nccnc2-c2ccccc2Cl)c(Br)c1 | 9 | < 1 | > 35 µM | 31 µM | 4.3 µM | 35 µM | – | – | –
7 | O=C(CSc1nccnc1-c1ccccc1Cl)Nc1ccc(Cl)cc1Br | 5 | < 1 | > 29 µM | 26 µM | 5.1 µM | 29 µM | – | – | –
8 | CC(=O)c1ccc(NC(=O)CSc2nccnc2-c2ccccc2Cl)c(Br)c1 | 12 | < 1 | > 31 µM | 30 µM | 2.5 µM | 31 µM | – | – | –
9 | COC(=O)c1ccc(NC(=O)CSc2nccnc2-c2ccccc2Cl)c(Br)c1 | 25 | < 1 | > 108 µM | 95 µM | 3.7 µM | 108 µM | – | – | –
10 | CCOC(=O)c1ccc(NC(=O)CSc2nccnc2-c2ccccc2Cl)c(Br)c1 | 5 | < 1 | > 62 µM | 45 µM | 9 µM | 62 µM | – | – | –
11 | O=C(CSc1nccnc1-c1ccccc1Cl)Nc1ccccc1[N+](=O)[O-] | 23 | < 1 | > 55 µM | 39 µM | 1.7 µM | 55 µM | 50 µM | – | –
12 | Cc1ccc(NC(=O)CSc2nccnc2-c2ccccc2Cl)c([N+](=O)[O-])c1 | 19 | < 1 | > 148 µM | 54 µM | 2.9 µM | 148 µM | – | – | –
13 | O=C(CSc1nccnc1-c1ccccc1Cl)Nc1cccnc1Cl | 64 | < 1 | > 166 µM | 152 µM | 2.3 µM | 166 µM | – | – | –
14 | COC(=O)c1sccc1NC(=O)CSc1nccnc1-c1ccccc1Cl | < 1 | < 1 | > 48 µM | 68 µM | > 68 µM | 48 µM | – | – | –
15 | Cc1ccc2sc(NC(=O)CSc3nccnc3-c3ccccc3Cl)nc2c1 | < 1 | < 1 | > 30 µM | 32 µM | > 32 µM | 30 µM | – | – | –
16 | O=C(CSc1nccnc1-c1ccccc1Cl)N1CCCc2ccccc21 | < 1 | < 1 | > 34 µM | 33 µM | > 33 µM | 34 µM | – | – | –
17 | O=C(CSc1nccnc1-c1ccccc1Cl)N1CCc2ccccc2C1 | 8 | < 1 | > 50 µM | 33 µM | 4.1 µM | 50 µM | – | – | –
18 | NS(=O)(=O)c1ccc(NC(=O)CSc2nnc(Br)n2-c2ccc(C3CC3)c3ccccc23)c(Cl)c1 | – | – | – | – | – | – | – | 0.23 µM | 0.14 µM
19 | CC(C)Nc1cccnc1N1CCN(C(=O)c2cc3cc(NS(C)(=O)=O)ccc3[nH]2)CC1 [DELAVIRDINE] | > 1100 | – | – | > 36 µM | – | > 36 µM | – | – | –
20 | O=C1Nc2ccc(Cl)cc2[C@@](C#CC2CC2)(C(F)(F)F)O1 [EFAVIRENZ] | – | – | – | > 6.3 µM | – | > 6.3 µM | – | – | –
21 | Cc1ccnc2c1NC(=O)c1cccnc1N2C1CC1 [NEVIRAPINE] | – | – | – | > 15 µM | – | > 15 µM | – | – | –
22 | Nc1ccn([C@H]2CC[C@@H](CO)O2)c(=O)n1 [ZALCITABINE] | > 93 | > 74 | – | > 95 µM | – | > 95 µM | – | – | –
23 | Cc1cn([C@H]2C[C@H](N=[N+]=[N-])[C@@H](CO)O2)c(=O)[nH]c1=O [ZIDOVUDINE] | 12200 | 56900 | – | 249 µM | 0.021 µM | 249 µM | – | – | –
